Out of some 2,400 compounds screened, about 660 (28%) were called active. The list is a sample of the results. Unmarked numbers belong to inactive results.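 Rule for the calls: active = mean inhibition over replicate wells above the hit cutoff set for the earlier primary screen (cut at about 29% in these data); inactive = the rest.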

The test system of this assay is M18 aspartyl aminopeptidase (Plasmodium falciparum 3D7). Briefly: inhibition of P. falciparum M18 aminopeptidase – biochemical, QFRET, recombinant enzyme, triplicate, confirmation (AID 2170).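 Note: 0% = median of test compound wells and 100% = 2 mM ZnCl2.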 Particulars: recombinant PfM18AAP, H-Glu-NHMec fluorogenic cleavage; at 7.35 µM; stronger effect = higher value. In a few lines:
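Assay system: recombinant PFM18AAP enzyme / Input: 5 µg/mL enzyme before substrate / Buffer or medium: Cobalt-containing Tris buffer with BSA / Reagent: H-Glu-NHMec substrate, 100 µM stock / Timing: 30 min pre-incubation, then 90 min reaction, 25 °C / Technique: released NHMec fluorescence / Read-out basis: % inhibition of fluorescence increase over 90 min / Controls: ZnCl2 inhibitor control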
As for `Cc1c(CC(=O)N2CCN(C(=O)C3COc4ccccc4O3)CC2)c(=O)oc2c(O)c(O)ccc12` (stereo unspecified), the inhibition is 32.3% (active).
Under `Cc1cc(C)nc(Nc2ncn[nH]2)n1` stands 71.7% (active).
In the case of `CC/C(C)=N/Nc1nc2sc3c(c2c(=O)[nH]1)CC(C)(C)OC3` it was 9.57%; in that of `CC(=O)c1ccc(NC(=O)CCc2nnc3ccc(NCc4ccco4)nn23)cc1`, -28.5%.
Take `CC(=O)N(c1ccc2oc(=O)sc2c1)S(=O)(=O)c1ccc(C)cc1`: the inhibition is -21.7%.
In the case of `Oc1ccc(/C=N/NC2=NCCCCC2)c(O)c1` it was 41.8% (active); in that of `COc1ccc2c(c1)C(C)=CC(C)(C)N2C(=O)Nc1ccccc1`, -22.9%.
Under `O=C(COc1ccc([N+](=O)[O-])cc1Cl)Nn1cnnc1` stands 36.8% (active); under `Cc1nnc(SCC(=O)Nn2cnnc2)s1`, 29.1% (active).
For `CCN(CC)S(=O)(=O)c1cc([N+](=O)[O-])ccc1NNC(=O)Nc1ccccc1`, the inhibition is 25.9%.
For the molecule `Oc1ccc(/C=N/Nc2ccc(C(F)(F)F)cn2)cc1O`, the inhibition is 6.58%.
Under `Cc1cccc(NC(=O)c2sc3nc(N4CCOCC4)c4c(c3c2N)CCCC4)c1` stands 3.82%; under `CCN(CC)c1ccc(/C=N/Nc2nc(C)cc(C)n2)c(O)c1`, 16.4%.
Under `COc1ccc(OCc2nnc3n2N=C(c2ccccc2)C(CC(=O)O)S3)cc1` (stereo unspecified) stands 40.8% (active); under `CN(C)c1ccc(C(CC(=O)O)C(=O)O)cc1` (stereo unspecified), -38.2%.
Under `Cc1ccc(-c2ccc(/C=C(\C#N)C(N)=S)o2)c([N+](=O)[O-])c1` stands -32.7%; under `S=c1[nH]c(-c2cccs2)cn1-c1ccccc1`, 39.1% (active).
Regarding `COc1cc(NC(=S)N2CCCC(C)C2)c(OC)cc1Cl` (stereo unspecified), the inhibition is -0.38%.
In the case of `Oc1ccc(-c2csc(Nc3cccnc3)n2)cc1`, the inhibition is 56.6% (active).
Under `Cc1ccnc(-n2sc3ccccc3c2=O)n1` stands 28.8% (active); under `O=C(O)c1cccc(NC(=S)N/N=C/c2c[nH]c3ccccc23)c1`, 3.61%; under `CCOc1cccc(/C=N/NC(=S)NCCN2CCOCC2)c1O`, 16.9%.
In the case of `O=C(CN1CCN(c2ccc(O)cc2)CC1)Nc1ccc(-c2ccccc2)cc1` it was -14.9%; in that of `CCN(CC)c1ccc(NC(=O)CCc2nnc3ccc(N4CCCCC4)nn23)c(C)c1`, -12.9%; in that of `CC(C)C1N=C2c3ccccc3N=C(SCC(=O)c3ccc(O)c(O)c3)N2C1=O` (stereo unspecified), 39% (active).
With `Cc1cc([N+](=O)[O-])c(-c2ccc(/C=N/n3cnnc3)o2)cc1Cl`, the inhibition is 10.6%.
Under `COc1ccc(OC)c(Nc2nc(-c3ccc(O)c(O)c3)cs2)c1` stands 42.4% (active); under `CNC(=O)c1c(NC(NC(=O)c2ccco2)C(=O)c2ccc(Cl)cc2)sc2c1CCCC2` (stereo unspecified), -18.7%; under `O=[N+]([O-])c1ccc(N2CCN(c3ccc(O)cc3)CC2)c(Cl)c1`, -3.08%.
In the case of `Cn1c(SCC(=O)N/N=C/c2ccc(O)c(O)c2)nc2ccccc21` it was 50.9% (active); in that of `CSc1n[nH]c(=S)n1N`, -12.7%; in that of `CC(C)c1ccc(NC(=S)NNc2ccc(Cl)c(C(=O)O)c2)cc1`, -43.7%.
Under `Cn1c(=O)[nH]c(=O)c2c1[nH]c(=S)n2Cc1ccccc1` stands 6.35%.
`O=C(Oc1ccc(Br)cc1C(=S)N1CCOCC1)c1cccc([N+](=O)[O-])c1`: the inhibition is -27.5%.
In the case of `O=C(CSc1ncn[nH]1)Nc1nsc(-c2ccccc2)n1` it was 14.9%.
Consider `Cc1ccc(NC(=O)c2c(NC(=O)CCC(=O)O)sc3c2CCCCC3)cc1`, for which the inhibition was -30.8%.
Under `O=S(=O)(c1ccc(NC(=S)NN=C(C2CC2)C2CC2)cc1)N1CCOCC1` stands 14.8%; under `Cc1csc(NC(=O)NC2(C(F)(F)F)Oc3ccccc3O2)n1`, 68.6% (active); under `OCCN1CCN(C(=S)c2ccc(-c3ccccc3)cc2)CC1`, 14.5%.
Under `ClC1(Cl)CC1CSc1ncn[nH]1` (stereo unspecified) stands 11.5%; under `ONC(=Nc1ccccc1)c1ccccc1Cl`, -2.39%; under `O=C(N/N=C/c1ccc(O)c(O)c1)C1c2ccccc2Oc2ccccc21`, 37.3% (active).
Under `NC(=O)C1CCN(C(=O)/C(=C/c2ccco2)NC(=O)c2ccccc2)CC1` stands -45.2%; under `Cc1ccsc1/C=N/Nc1ccc(Cl)nn1`, -14.8%.
For the molecule `Cc1nc2ccc(S(=O)(=O)NCC(=O)O)cc2s1`, the inhibition was 12.5%.
Under `Oc1ccc(N2CCN(C(=S)NCc3ccccc3)CC2)cc1` stands -12.9%; under `COc1ccccc1-c1nnc(SCC(=O)Nc2cc(C)on2)o1`, -49.2%; under `CC(C)(C)c1nnc(N/N=C/c2ccc(O)cc2)n(N)c1=O`, -22.7%.
In the case of `c1ccc(-c2ccc3c(c2)NC(C2Nc4cc(-c5ccccc5)ccc4O2)O3)cc1` (stereo unspecified) it was -52.4%.
In the case of `COc1cc(Br)cc(/C=N/c2ncn[nH]2)c1O` it was 62.9% (active); in that of `Oc1c(C(c2ccco2)N2CCC3(CC2)OCCO3)sc2ncnn12` (stereo unspecified), -4.87%.
As for `Cc1onc(-c2ccccc2)c1C(=O)NNC(=S)NC(=O)c1ccc(F)cc1`, the inhibition is -38.8%.
In the case of `CCCc1nc2ccccc2c(=O)n1/N=C/c1ccc(O)c(O)c1` it was 28.4% (active).
In the case of `Cc1ccc(-c2noc(CC(c3ccccc3)c3ccccc3)n2)cc1` it was -39.5%; in that of `NC(=S)N/N=C/c1coc2cc(Cl)ccc2c1=O`, -23.6%.
Under `COc1ccc(OCc2n[nH]c(=S)n2N)cc1` stands 20.3%.
